Common to all, as to assay type: functional
Assay [1] has as its system Staphylococcus aureus. Put plainly: Antimicrobial activity against Staphylococcus aureus ATCC 6538.
Assay [2] has as its system Mycobacterium tuberculosis. Put plainly: Antimicrobial activity against Mycobacterium tuberculosis.
The subject of assay [3] is Staphylococcus aureus. Put plainly: Antimicrobial activity against epidemic methicillin-resistant Staphylococcus aureus 15 by standard microdilution method. In short, it runs like this:
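Broth microdilution following NCCLS guidelines, at least in duplicate, against EMRSA-15 (mecA) precultured on nutrient agar. Medium was cation-adjusted Mueller-Hinton broth with 20 mg/L Ca2+ and 10 mg/L Mg2+. Inoculum was 5 × 10^5 cfu in 0.9% saline, set against a McFarland standard. Compounds were dissolved in DMSO (final ≤3.125% v/v) and tested at 1–512 µg/mL in 2-fold series. MIC was the lowest concentration with no visible growth.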

Assay [4] deals with Staphylococcus aureus. Put plainly: Antimicrobial activity against Staphylococcus aureus ATCC 25923 by standard microdilution method. In short, it runs like this:
(§1)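 Broth microdilution per NCCLS guidelines, at least in duplicate, in cation-adjusted Mueller-Hinton broth (20 mg/L Ca2+, 10 mg/L Mg2+). Strains were grown first on nutrient agar. Inoculum of 5 × 10^5 cfu was set in 0.9% saline against a McFarland standard. Compounds were dissolved in DMSO and given as 2-fold serial dilutions, final 1–512 µg/mL, with at most 3.125% v/v DMSO. MIC is the lowest concentration showing no visible growth.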

Assay [5] deals with Staphylococcus aureus. Put plainly: Antimicrobial activity against TetK multidrug efflux pump possessing Staphylococcus aureus XU-212 by standard microdilution method. In short, it runs like this: as §1

Each structure is given as a SMILES string. In brackets after ≈: the same amount, converted by molar mass.

In the case of `CCCCC[C@H]1CCCCCCCCCC(=O)O[C@H]2[C@H](O)[C@@H](CO)O[C@@H](O[C@H]3[C@H](O1)O[C@H](C)[C@H](O)[C@@H]3O)[C@@H]2O[C@@H]1O[C@@H](C)[C@H](OC(=O)[C@@H](C)CC)[C@@H](O[C@@H]2O[C@@H](C)[C@H](O)[C@@H](O)[C@H]2O)[C@H]1OC(=O)[C@@H](C)CC` [TRICOLORIN A], the MIC against Staphylococcus aureus [1] is 1 µg/mL (≈ 0.977 µM); in assay [2], 16 µg/mL (≈ 15.6 µM); in the assay with Staphylococcus aureus [3], 4 µg/mL (≈ 3.91 µM); against Staphylococcus aureus [4] it was 16 µg/mL (≈ 15.6 µM); in the assay with Staphylococcus aureus [5] it was 8 µg/mL (≈ 7.82 µM).
As to `CCCCC[C@H]1CCCCCCCCCC(=O)O[C@H]2[C@H](O)[C@@H](CO)O[C@@H](O[C@H]3[C@H](O1)O[C@H](C)[C@H](O)[C@@H]3O)[C@@H]2O[C@@H]1O[C@@H](C)[C@H](OC(=O)C(C)C)[C@@H](O[C@@H]2O[C@@H](C)[C@H](O)[C@@H](O)[C@H]2O)[C@H]1OC(=O)[C@@H](C)CC` [TRICOLORIN B], the minimal inhibitory concentration (MIC) turned out to be 1 µg/mL (≈ 0.991 µM) against Staphylococcus aureus [1]; 16 µg/mL (≈ 15.9 µM) in assay [2]; 16 µg/mL (≈ 15.9 µM) in the assay on Staphylococcus aureus [3]; 32 µg/mL (≈ 31.7 µM) in the assay on Staphylococcus aureus [4]; 16 µg/mL (≈ 15.9 µM) in the assay with Staphylococcus aureus [5].
As for `CCCCC[C@H]1CCCCCCCCCC(=O)O[C@H]2[C@H](O)[C@@H](CO)O[C@@H](O[C@H]3[C@H](O1)O[C@H](C)[C@H](O)[C@@H]3O)[C@@H]2O[C@@H]1O[C@@H](C)[C@H](OC(=O)[C@H](C)[C@@H](C)O)[C@@H](O[C@@H]2O[C@@H](C)[C@H](O)[C@@H](O)[C@H]2O)[C@H]1OC(=O)[C@@H](C)CC` [TRICOLORIN C], the MIC against Staphylococcus aureus [1] was determined as 1 µg/mL (≈ 0.962 µM); in assay [2] it was 16 µg/mL (≈ 15.4 µM); in the assay on Staphylococcus aureus [3] it was 32 µg/mL (≈ 30.8 µM); in the assay with Staphylococcus aureus [4], 32 µg/mL (≈ 30.8 µM); against Staphylococcus aureus [5], 16 µg/mL (≈ 15.4 µM).
Turning to `CCCCC[C@H]1CCCCCCCCCC(=O)OC[C@H]2O[C@@H](O[C@H]3[C@H](O1)O[C@H](C)[C@H](O)[C@@H]3O)[C@H](O[C@@H]1O[C@@H](C)[C@H](OC(=O)[C@@H](C)CC)[C@@H](O[C@@H]3O[C@@H](C)[C@H](O)[C@@H](O)[C@H]3O)[C@H]1OC(=O)[C@@H](C)CC)[C@@H](O)[C@@H]2O` [TRICOLORIN D], the MIC in the assay with Staphylococcus aureus [1] is 1 µg/mL (≈ 0.977 µM); in assay [2], 16 µg/mL (≈ 15.6 µM); in the assay on Staphylococcus aureus [3] it was 32 µg/mL (≈ 31.3 µM); against Staphylococcus aureus [4] it was 16 µg/mL (≈ 15.6 µM); against Staphylococcus aureus [5], 32 µg/mL (≈ 31.3 µM).
In the case of `CCCCC[C@H]1CCCCCCCCCC(=O)O[C@H]2[C@H](O)[C@@H](CO)O[C@@H](O[C@H]3[C@H](O1)O[C@H](C)[C@@H](O)[C@@H]3O)[C@@H]2O[C@@H]1O[C@@H](C)[C@H](OC(=O)[C@@H](C)CC)[C@@H](O[C@@H]2O[C@@H](C)[C@H](O)[C@@H](O)[C@H]2O)[C@H]1OC(=O)[C@@H](C)CC` [TRICOLORIN E], the MIC against Staphylococcus aureus [1] came to 1 µg/mL (≈ 0.977 µM); in assay [2], 16 µg/mL (≈ 15.6 µM); in the assay on Staphylococcus aureus [3], 8 µg/mL (≈ 7.82 µM); in the assay with Staphylococcus aureus [4], 16 µg/mL (≈ 15.6 µM); against Staphylococcus aureus [5] it was 8 µg/mL (≈ 7.82 µM).

The values above are taken from ChEMBL document CHEMBL1157295, “Polyacylated oligosaccharides from medicinal Mexican morning glory species as antibacterials and inhibitors of multidrug resistance in Staphylococcus aureus” (2006).
